Reference: PubChem BioAssay
Calls of active or inactive are those of the source.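 How the source made its calls, unless noted: active means fluorescence slope higher than the sample average by over 3 SD (cut at about -0.22 in these data, passing the limit was not always enough); inactive means the rest.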

What was measured:
[1] = inhibitors of TNFa-induced NFkB p65 translocation, primary screen, imaging, HUVEC, MLSMR starter and 10KST1 sets (AID 438;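 active means inhibition above 20% together with a positive visual image hit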;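 further: compound added about 3h40 before a 20 min TNFalpha stimulation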;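 on inhibition: signal is the nuclear over cytoplasmic p65 intensity ratio per well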); settings: HUVEC TNFa-induced p65 nuclear translocation; cell count: measured here: nuclei count (cytotoxicity indicator), at 2.08 µM; inhibition: at 2 µM, stronger effect = higher value, 0% TNFa-plus-vehicle, 100% no-TNFa wells
[2] = inhibitors of E-selectin induction by TNFa, primary screen, imaging, HUVEC, immunofluorescence, MLSMR starter and 10KST1 sets (AID 487;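 active means visually confirmed hit in the image check and inhibition above 20%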;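 on inhibition: signal is fraction of cell area covered by stained E-selectin grains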;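 on nuclei count: 100% = median nuclei count of all wells on the same plate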); settings: HUVEC TNFalpha-induced E-selectin immunofluorescence imaging, at 2 µM; inhibition: stronger effect = higher value; nuclei count: measured here: cell number, toxicity
[3] = DUSP6 inhibitors restoring Erk phosphorylation by chemical complementation, primary imaging in DUSP6-transfected HeLa (AID 609;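 active means compounds giving at least 50% inhibition in the cell-based MKP-3 phosphatase rescue imaging test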;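 on inhibition: phospho-Erk level distribution per well compared with pooled transfected vehicle control wells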); settings: HeLa MKP-3 transfected, phospho-Erk imaging KS statistic, at 10 µM, cells stimulated with TPA for 15 min
[4] = molecular target: Dual specificity protein phosphatase 6 (Homo sapiens) (UniProt Q16828); assay: as above; settings: HeLa MKP-3 transfected, phospho-Erk imaging KS statistic; at 10 µM; stronger effect = higher value; cells stimulated with TPA for 15 min
Chain of Dual specificity protein phosphatase 6 (Homo sapiens) (Q16828 whole entry, looked up): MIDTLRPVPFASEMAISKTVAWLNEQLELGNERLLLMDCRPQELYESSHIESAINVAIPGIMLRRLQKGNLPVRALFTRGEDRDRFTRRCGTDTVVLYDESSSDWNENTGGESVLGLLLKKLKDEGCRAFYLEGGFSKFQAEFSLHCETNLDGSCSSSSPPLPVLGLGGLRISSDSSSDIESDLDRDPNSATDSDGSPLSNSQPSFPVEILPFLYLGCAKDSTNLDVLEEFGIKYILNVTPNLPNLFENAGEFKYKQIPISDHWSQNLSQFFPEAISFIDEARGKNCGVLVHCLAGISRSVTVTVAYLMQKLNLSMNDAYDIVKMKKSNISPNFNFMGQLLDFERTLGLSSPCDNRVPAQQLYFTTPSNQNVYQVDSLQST

[5] = molecular target: Voltage-gated potassium channel subunit beta-2 (Rattus norvegicus) (UniProt P62483); assay: KvBeta enzyme negative modulators, primary screen, biochemical, NADPH fluorescence (AID 622); settings: recombinant KvBeta, 4-cyanobenzaldehyde reduction, at 10 µM, stronger effect = higher value;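 further: slope of raw intensity against log time taken from 70 to 1610 s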
Chain of Voltage-gated potassium channel subunit beta-2 (Rattus norvegicus) (P62483 whole entry, looked up): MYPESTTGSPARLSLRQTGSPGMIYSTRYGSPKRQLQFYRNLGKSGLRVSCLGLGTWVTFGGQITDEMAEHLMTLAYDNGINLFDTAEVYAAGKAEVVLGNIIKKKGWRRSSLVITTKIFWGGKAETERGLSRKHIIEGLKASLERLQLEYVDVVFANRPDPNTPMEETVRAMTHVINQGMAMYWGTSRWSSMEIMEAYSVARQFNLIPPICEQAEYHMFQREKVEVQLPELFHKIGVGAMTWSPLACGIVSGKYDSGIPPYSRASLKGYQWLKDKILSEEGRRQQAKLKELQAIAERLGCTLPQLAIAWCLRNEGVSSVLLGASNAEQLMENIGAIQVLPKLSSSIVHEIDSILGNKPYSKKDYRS

[6] = molecular target: Voltage-gated potassium channel subunit beta-2 (Rattus norvegicus) (UniProt P62483); assay: KvBeta positive modulators, primary screen, biochemical, NADPH fluorescence (AID 623;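 active means NADPH fluorescence slope more negative than the mean of all samples by about 3 SD, 99.7% confidence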;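 further: fluorescence intensity change per second fitted from 20 to 320 s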); settings: Recombinant KvBeta, NADPH fluorescence decrease slope, 10 min; at 10 µM; stronger effect = lower value
[7] = molecular target: Muscarinic acetylcholine receptor M4 (Homo sapiens) (UniProt P08173); assay: compounds altering M4/GIRK thallium flux, either direction, primary screen, M4 allosteric agonist project, cell-based, HEK293 M4/GIRK, BTC-AM (AID 625;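 active means fluorescence slope after compound addition differing from the mean of all tested samples at 99.7% confidence, mostly higher but some lower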;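 further: thallium influx through GIRK channels coupled to M4 in HEK293 cells with BTC-AM dye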); settings: at 10 µM, actives lie on both sides
Chain of Muscarinic acetylcholine receptor M4 (Homo sapiens) (P08173 whole entry, looked up): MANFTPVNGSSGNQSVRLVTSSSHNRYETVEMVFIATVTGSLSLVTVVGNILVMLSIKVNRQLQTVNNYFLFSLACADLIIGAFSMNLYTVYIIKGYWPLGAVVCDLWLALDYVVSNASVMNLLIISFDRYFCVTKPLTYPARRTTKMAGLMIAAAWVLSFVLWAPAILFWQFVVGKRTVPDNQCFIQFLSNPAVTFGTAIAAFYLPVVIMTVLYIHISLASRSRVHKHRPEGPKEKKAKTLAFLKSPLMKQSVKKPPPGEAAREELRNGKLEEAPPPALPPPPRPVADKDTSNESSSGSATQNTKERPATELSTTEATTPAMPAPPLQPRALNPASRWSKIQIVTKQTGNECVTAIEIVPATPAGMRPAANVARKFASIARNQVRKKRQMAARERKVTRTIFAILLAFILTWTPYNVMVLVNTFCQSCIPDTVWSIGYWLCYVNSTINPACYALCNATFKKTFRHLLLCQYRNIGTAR
Outline: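 Assay system: HEK293 cells with M4 receptor and GIRK channels / Controls: carbachol and DMSO controls / Schedule: 1 h dye loading, 2 min kinetic read / Technique: kinetic fluorescence with BTC-AM dye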

[8] = inhibitors of larval lipid processing in zebrafish, primary screen, whole organism, PED6 fluorescence, gall bladder and intestine (AID 686;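 active means a full or partial loss of lipid-probe fluorescence in the fish gall bladder, intestine or both, judged by eye; inactive means no fluorescence loss, or compound toxic to the fish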;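 further: larvae 5 to 7 days old with five fish per well; signal comes from phospholipase A2 cleavage of quenched PED6 carried via bile; overnight exposure to compound and PED6 before scoring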); settings: Zebrafish larvae PED6 lipid processing, fluorescence scoring; screened at 20 µM (by protocol)
Outline: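 Doses: 20 µM single dose. Test system: live zebrafish larvae aged 5-7 days, whole organism. Quantity: five larvae per well. Measured by: By-eye fluorescence microscopy. Reagent: ingested quenched lipid PED6 at 100 nM. Read-out: visual per-well fluorescence inhibition score. Times: overnight exposure of larvae to compound plus PED6.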

[9] = inhibitors of Chlamydomonas gravitaxis, primary screen, whole organism, Chlamydomonas reinhardtii, WT vs cilia-less mutant, absorbance, 96-well (AID 463189;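 active means inhibition at or above 50% relative to wild type and mutant plate controls; inactive means inhibition below 50%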;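 further: 0% = wild type cc124 cells in DMSO and 100% = ciliumless bld1 mutant cells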); settings: OD600 absorbance, 2 days, at 10 µM, stronger effect = higher value
[10] = measured here: cell density z-score
[11] = measured here: nuclear c-Myc green intensity z-score
[12] = measured here: nuclear pErk red intensity z-score, stronger effect = higher value

SMILES	cell count [1]	inhibition [1]	inhibition [2]	nuclei count [2]	z-score [3, 10]	z-score [3, 11]	z-score [3, 12]	inhibition [4]	fluorescence slope [5]	NADPH fluorescence slope [6]	fluorescence slope [7]	outcome [8]	inhibition [9]
O=c1c2sc3nc(N4CCOCC4)c4c(c3c2ncn1Cc1ccco1)CCCC4	502	2.3% (inactive)	-62.8% (inactive)	143%	-0.769	-0.213	0.589	21.8% (inactive)	-0.369 (inactive)	-1.9e-05 (inactive)	0.00575 (inactive)	inactive	30% (inactive)
CC1(C)Cc2c(c(N3CCOCC3)nc3sc4c(=O)[nH]cnc4c23)CS1	493	-5.7% (inactive)	10.3% (inactive)	100%	-0.312	0.705	1.1	7.93% (inactive)	-0.44 (inactive)	-1.9e-05 (inactive)	0.00568 (inactive)	inactive	28.7% (inactive)
COc1cc(Cn2ccnc2)c(OC)cc1Cn1ccnc1	588	0.1% (inactive)	-64% (inactive)	154%	0.988	1.55	0.136	1.63% (inactive)	-0.422 (inactive)	-0.000118 (inactive)	0.0052 (inactive)	inactive	10.7% (inactive)
CCCCCCOc1ccc(C(=O)n2cnc(N)n2)cc1	664	-4.5% (inactive)	-26.7% (inactive)	174%	0.344	0.534	-0.706	-5.95% (inactive)	-0.508 (inactive)	-7.5e-05 (inactive)	0.00638 (inactive)	inactive	0.29% (inactive)
C=CCn1c(=N)c(C(=O)OCC)cc2c(=O)n3cccc(C)c3nc21	614	5.3% (inactive)	-125% (inactive)	149%	-2.08	1.41	1.9	-9.66% (inactive)	-0.114 (inactive)	-2e-05 (inactive)	0.00285 (inactive)	inactive	159% (active)
CCCC(=O)N1CCc2[nH]c3ccccc3c2C1	502	4.2% (inactive)	1.1% (inactive)	167%	0.76	0.615	-0.975	-5.62% (inactive)	-0.485 (inactive)	-2.8e-05 (inactive)	0.0054 (inactive)	inactive	-3.97% (inactive)
CCOc1ccc(N=C2C(=O)N(CN3CCOCC3)c3ccccc32)cc1	653	-4.3% (inactive)	-371% (inactive)	156%	0.894	-0.754	-0.416	10.1% (inactive)	-0.486 (inactive)	-7.9e-05 (inactive)	0.00278 (inactive)	inactive	9.3% (inactive)
Cn1c(=O)[nH]c(=O)c2c1nc(N1CCN(c3cccc(Cl)c3)CC1)n2CCCc1ccccc1	620	-6% (inactive)	-19.3% (inactive)	104%	0.751	-1.24	-0.00216	24% (inactive)	-0.442 (inactive)	-6.2e-05 (inactive)	0.0083 (inactive)	inactive	-0.786% (inactive)
Cn1c(OCc2cccnc2)nc2c1c(=O)n(Cc1ccccc1)c(=O)n2C	719	-11.2% (inactive)	-145% (inactive)	176%	1.38	-0.255	-1.04	25.8% (inactive)	-0.489 (inactive)	-5.3e-05 (inactive)	0.00844 (inactive)	inactive	21.1% (inactive)
Cc1cc(NCCNC2=CC(=O)CCC2)nc2ccccc12	473	-10.2% (inactive)	-41.3% (inactive)	148%	-0.963	1.28	-0.176	-3.97% (inactive)	-0.431 (inactive)	-4.6e-05 (inactive)	0.0072 (inactive)	inactive	-12.8% (inactive)
Cc1nnc2n(-c3ccccc3)c(=O)c3c4c(sc3n12)COC(C)(C)C4	526	-14.8% (inactive)	-32.4% (inactive)	98.4%	0.218	-0.0554	-0.749	24% (inactive)	-0.48 (inactive)	2.3e-05 (inactive)	0.00589 (inactive)	inactive	38.4% (inactive)
C/C(NC(=O)c1ccccc1F)=C1\C(=O)C[C@@H]2[C@H]1C2(C)C	697	-13.5% (inactive)	-170% (inactive)	187%	-0.142	0.763	-0.13	-2.47% (inactive)	-0.483 (inactive)	-0.000131 (inactive)	0.00606 (inactive)	inactive	24.1% (inactive)
CC(Sc1ccc2ccccc2n1)C(=O)O (configuration not stated)	709	-5.5% (inactive)	23% (inactive)	185%	0.12	0.234	-0.321	7.21% (inactive)	-0.478 (inactive)	-9e-05 (inactive)	0.00615 (inactive)	inactive	-8.1% (inactive)
COc1cc(C2Nc3cccc4cccc(c34)N2)cc(OC)c1OC(C)=O	498	-3.5% (inactive)	-2.1% (inactive)	85.3%	0.65	-1.19	0.407	-2.59% (inactive)	-0.474 (inactive)	7.8e-06 (inactive)	0.00327 (inactive)	inactive	17.1% (inactive)
Cc1cc(N2C(=O)C(=O)/C(=C(/O)c3ccc(F)cc3)C2c2cccc(Br)c2)no1 (configuration not stated)	478	2.6% (inactive)	2.7% (inactive)	145%	0.015	0.305	1.03	1.04% (inactive)	-0.439 (inactive)	-4.6e-05 (inactive)	0.00551 (inactive)	inactive	15.6% (inactive)
Cc1nnc2n(C3CCCCC3)c(=O)c3c4c(sc3n12)COC(C)(C)C4	471	-0.7% (inactive)	-19% (inactive)	96.4%	-2.3	1.13	-0.467	-3.97% (inactive)	-0.389 (inactive)	7.7e-06 (inactive)	0.00567 (inactive)	inactive	11.1% (inactive)
CCOC(=O)c1[nH]c2ccc(OC)cc2c1NC(=O)CCN1CCc2ccccc2C1	515	-5.3% (inactive)	-124% (inactive)	136%	-0.0545	-2.02	1.46	3.42% (inactive)	-0.323 (inactive)	-3.8e-05 (inactive)	0.00491 (inactive)	inactive	-5.17% (inactive)
COc1ccccc1C(=O)Nc1cc(Cl)ccc1O	582	-2.4% (inactive)	-76% (inactive)	123%	-1.1	0.45	1.34	9.42% (inactive)	-0.431 (inactive)	-0.000129 (inactive)	0.00516 (inactive)	inactive	21.5% (inactive)
COC(=O)c1[nH]c2cc(OC)ccc2c1NC(=O)CN1CCN(c2cccc(C)c2)C(C)C1 (configuration not stated)	670	1% (inactive)	-108% (inactive)	166%	-0.376	-0.924	-0.753	-1.12% (inactive)	-0.429 (inactive)	-3.4e-05 (inactive)	0.0042 (inactive)	inactive	4.21% (inactive)
N#Cc1c(N2CCCCC2)nc(N2CCCCC2)c2c1CCN(Cc1ccccc1)C2	606	-3.7% (inactive)	-146% (inactive)	154%	0.785	-0.814	0.622	-4.59% (inactive)	-0.431 (inactive)	-9.2e-05 (inactive)	0.0046 (inactive)	inactive	4.47% (inactive)
COCC(C)Nc1ncnc2c1cnn2-c1ccc(Cl)cc1 (configuration not stated)	607	-19.2% (inactive)	-34.4% (inactive)	170%	1.51	-0.865	0.282	3.42% (inactive)	-0.398 (inactive)	-1.2e-05 (inactive)	0.00516 (inactive)	inactive	18.7% (inactive)
CN(C)C(=O)COn1c(SCC(=O)N(C)C)nc2ccccc2c1=O	739	2% (inactive)	-47.5% (inactive)	191%	-0.833	-0.176	1.1	0.671% (inactive)	-0.428 (inactive)	-3.4e-05 (inactive)	0.00719 (inactive)	inactive	0.936% (inactive)
CCN(CC)CCCN1C(=O)C(=O)/C(=C(/O)c2ccc3c(c2)CC(C)O3)C1c1ccncc1 (configuration not stated)	613	-2.6% (inactive)	-3.9% (inactive)	154%	1.2	-0.776	-1.04	19.4% (inactive)	-0.478 (inactive)	-4.1e-05 (inactive)	0.00593 (inactive)	inactive	17% (inactive)
O=C1C(=O)N(CCCn2ccnc2)C(c2ccccn2)/C1=C(/O)c1ccccc1 (configuration not stated)	436	-12.2% (inactive)	-259% (inactive)	147%	-0.279	-1.33	0.494	9.37% (inactive)	-0.469 (inactive)	-5.2e-05 (inactive)	0.00446 (inactive)	inactive	0.678% (inactive)
